From ChEMBL document CHEMBL1150813, “Triterpene saponins from Vietnamese ginseng (Panax vietnamensis) and their hepatocytoprotective activity” (J Nat Prod, 2001)

Key:
Assay type in all cases: functional
Hepatocyte [1] = test: Hepatoprotective activity against D-galactosamine/TNFalpha-induced cell death in mouse hepatocytes assessed cell survival rate at 100 uM administered before 30 mins of TNFalpha challenge measured after 18 hrs by MTT assay
In short: (§1)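 Primary mouse hepatocytes, isolated by collagenase perfusion, were cultured in William's E medium with 10% calf serum, dexamethasone and insulin at 1.5×10^4 cells/well. TNF-α (100 ng/mL) was added 30 min later. Viability was read by MTT after 18 h. Values are mean ± SD, n = 4 (normal and control n = 8), with Student's t-test versus control.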

Hepatocyte [2] = test: Hepatoprotective activity in mouse hepatocytes assessed inhibition of D-galactosamine/TNFalpha-induced cell death at 100 uM administered before 30 mins of TNFalpha challenge measured after 18 hrs; in short: as §1
Hepatocyte [3] = test: Hepatoprotective activity in mouse hepatocytes assessed inhibition of D-galactosamine/TNFalpha-induced cell death at 200 uM administered before 30 mins of TNFalpha challenge measured after 18 hrs; in short: as §1
Hepatocyte [4] = test: Hepatoprotective activity in mouse hepatocytes assessed inhibition of D-galactosamine/TNFalpha-induced cell death dosed administered before 30 mins of TNFalpha challenge measured after 18 hrs; in short: as §1
Hepatocyte [5] = test: Hepatoprotective activity in mouse hepatocytes assessed protection against D-galactosamine/TNFalpha-induced cell death at 50 uM administered before 30 mins of TNFalpha challenge measured after 18 hrs; in short: as §1
Hepatocyte [6] = test: Hepatoprotective activity in mouse hepatocytes assessed protection against D-galactosamine/TNFalpha-induced cell death at 100 uM administered before 30 mins of TNFalpha challenge measured after 18 hrs; in short: as §1
Hepatocyte [7] = test: Hepatoprotective activity against D-galactosamine/TNFalpha-induced cell death in mouse hepatocytes assessed cell survival rate at 50 uM administered before 30 mins of TNFalpha challenge measured after 18 hrs by MTT assay; in short: as §1
Hepatocyte [8] = test: Hepatoprotective activity in mouse hepatocytes assessed protection against D-galactosamine/TNFalpha-induced cell death at 200 uM administered before 30 mins of TNFalpha challenge measured after 18 hrs; in short: as §1
Hepatocyte [9] = test: Hepatoprotective activity in mouse hepatocytes assessed inhibition of D-galactosamine/TNFalpha-induced cell death at 50 uM administered before 30 mins of TNFalpha challenge measured after 18 hrs; in short: as §1
Hepatocyte [10] = test: Hepatoprotective activity against D-galactosamine/TNFalpha-induced cell death in mouse hepatocytes assessed cell survival rate at 200 uM administered before 30 mins of TNFalpha challenge measured after 18 hrs by MTT assay; in short: as §1

SMILES	Survival (Hepatocyte [1]) [%]	inhibition (INH) (Hepatocyte [2]) [%]	inhibition (INH) (Hepatocyte [3]) [%]	IC50 (Hepatocyte [4]) [µM]	Activity (Hepatocyte [5]) [%]	Activity (Hepatocyte [6]) [%]	Survival (Hepatocyte [7]) [%]	Activity (Hepatocyte [8]) [%]	inhibition (INH) (Hepatocyte [9]) [%]	Survival (Hepatocyte [10]) [%]
CC(C)(O)[C@@H]1CC[C@@](C)([C@H]2CC[C@]3(C)[C@@H]2[C@H](O)C[C@@H]2[C@@]4(C)CC[C@H](O)C(C)(C)[C@@H]4[C@@H](O[C@@H]4O[C@H](CO)[C@@H](O)[C@H](O)[C@H]4O)C[C@]23C)O1	48.7	62.8	91.5	74.8	13.6	26.8	39.4	39	31.8	57.2
C=C(C)C(=O)CC[C@](C)(O[C@@H]1O[C@H](CO)[C@@H](O)[C@H](O)[C@H]1O)[C@H]1CC[C@]2(C)[C@@H]1[C@H](O)C[C@@H]1[C@@]3(C)CC[C@H](O)C(C)(C)[C@@H]3[C@@H](O[C@@H]3O[C@H](CO)[C@@H](O)[C@H](O)[C@H]3O)C[C@]12C	38.4	28.3	48.2		8.2	12	35.6	20.5	19.2	44.3
CC(=O)OC[C@H]1O[C@@H](O[C@H]2C[C@]3(C)[C@H](C[C@@H](O)[C@@H]4[C@@H]([C@]5(C)CC[C@@H](C(C)(C)O)O5)CC[C@]43C)[C@@]3(C)CC[C@H](O)C(C)(C)[C@H]23)[C@H](O[C@@H]2OC[C@@H](O)[C@H](O)[C@H]2O)[C@@H](O)[C@@H]1O [GINSENOSIDE R2]	51.7	72.9	143.8	63.2	19	31.1	43.2	61.3	44.7	72.9
CC1(C)O[C@](C)([C@H]2CC[C@]3(C)[C@@H]2[C@H](O)C[C@@H]2[C@@]4(C)CC[C@H](O)C(C)(C)[C@@H]4[C@@H](O[C@@H]4O[C@H](CO)[C@@H](O)[C@H](O)[C@H]4O)C[C@]23C)CC[C@H]1O [GINSENOSIDE R10]	38.3	28	17.8		16	12	41.1	7.6	37.6	35.2
CC(C)=CCC[C@](C)(O[C@@H]1O[C@H](CO[C@@H]2O[C@H](CO)[C@@H](O)[C@H](O)[C@H]2O)[C@@H](O)[C@H](O)[C@H]1O)[C@H]1CC[C@]2(C)[C@@H]1[C@H](O)C[C@@H]1[C@@]3(C)CC[C@H](O[C@@H]4O[C@H](CO)[C@@H](O)[C@H](O)[C@H]4O[C@@H]4O[C@H](CO)[C@@H](O)[C@H](O)[C@H]4O)C(C)(C)[C@@H]3CC[C@]12C [GINSENOSIDE RB1]	36	19.8	31.9		6	8.5	34.4	13.7	14.3	39.6
CC(C)=CCC[C@](C)(O[C@@H]1O[C@H](CO[C@@H]2OC[C@H](O)[C@H](O)[C@H]2O)[C@@H](O)[C@H](O)[C@H]1O)[C@H]1CC[C@]2(C)[C@@H]1[C@H](O)C[C@@H]1[C@@]3(C)CC[C@H](O[C@@H]4O[C@H](CO)[C@@H](O)[C@H](O)[C@H]4O[C@@H]4O[C@H](CO)[C@@H](O)[C@H](O)[C@H]4O)C(C)(C)[C@@H]3CC[C@]12C [GINSENOSIDE RB2]	44.7	48.8	100.8	105	7.6	21	36.7	43.3	22.1	60.3
CC(C)=CCC[C@](C)(O[C@@H]1O[C@H](CO[C@@H]2O[C@@H](CO)[C@H](O)[C@H]2O)[C@@H](O)[C@H](O)[C@H]1O)[C@H]1CC[C@]2(C)[C@@H]1[C@H](O)C[C@@H]1[C@@]3(C)CC[C@H](O[C@@H]4O[C@H](CO)[C@@H](O)[C@H](O)[C@H]4O[C@@H]4O[C@H](CO)[C@@H](O)[C@H](O)[C@H]4O)C(C)(C)[C@@H]3CC[C@]12C [GINSENOSIDE RC]	31.4	4.4	-11.3		3.2	1.9	32.1		6.7	26.7
CC(C)=CCC[C@](C)(O[C@@H]1O[C@H](CO)[C@@H](O)[C@H](O)[C@H]1O)[C@H]1CC[C@]2(C)[C@@H]1[C@H](O)C[C@@H]1[C@@]3(C)CC[C@H](O[C@@H]4O[C@H](CO)[C@@H](O)[C@H](O)[C@H]4O[C@@H]4O[C@H](CO)[C@@H](O)[C@H](O)[C@H]4O)C(C)(C)[C@@H]3CC[C@]12C [GINSENOSIDE RD]	35.9	19.5	39.1		7.4	8.4	35.3	16.8	17.5	41.8
CC(C)=CCC[C@](C)(O[C@@H]1O[C@H](CO)[C@@H](O)[C@H](O)[C@H]1O)[C@H]1CC[C@]2(C)[C@@H]1[C@H](O)C[C@@H]1[C@@]3(C)CC[C@H](O)C(C)(C)[C@@H]3[C@@H](O[C@@H]3O[C@H](CO)[C@@H](O)[C@H](O)[C@H]3O[C@@H]3O[C@@H](C)[C@H](O)[C@@H](O)[C@H]3O)C[C@]12C [GINSENOSIDE RE]	41.2	37	74.3	119	8.9	15.9	36.4	31.9	21.1	52.4
CC(C)=CCC[C@](C)(O[C@@H]1O[C@H](CO)[C@@H](O)[C@H](O)[C@H]1O)[C@H]1CC[C@]2(C)[C@@H]1[C@H](O)C[C@@H]1[C@@]3(C)CC[C@H](O)C(C)(C)[C@@H]3[C@@H](O[C@@H]3O[C@H](CO)[C@@H](O)[C@H](O)[C@H]3O)C[C@]12C [GINSENOSIDE RG1]	42	40.6	61.4	111	16.7	17.3	41.6	26.2	39.3	48.3
CO[C@@](C)(CCC=C(C)C)[C@H]1CC[C@]2(C)[C@@H]1[C@H](O)C[C@@H]1[C@@]3(C)CC[C@H](O)C(C)(C)[C@@H]3[C@@H](O[C@@H]3O[C@H](CO)[C@@H](O)[C@H](O)[C@H]3O)C[C@]12C [GINSENOSIDE RH5]		27.9	-24		13.1		36.9		23.5	
